These results are taken from ChEMBL document CHEMBL3526053, “Species-dependent uptake of glycylsarcosine but not oseltamivir in Pichia pastoris expressing the rat, mouse, and human intestinal peptide transporter PEPT1” (Drug Metab Dispos, 2012).

For orientation: IC50 means the concentration at which inhibition is half-maximal. As usually defined, the fraction unbound is free concentration divided by total concentration. Lower therefore signals little free substance.

The target in series [1] is T1, Solute carrier family 15 member 1 (Homo sapiens, UniProt P46059).
T1 sequence (P46059 whole entry): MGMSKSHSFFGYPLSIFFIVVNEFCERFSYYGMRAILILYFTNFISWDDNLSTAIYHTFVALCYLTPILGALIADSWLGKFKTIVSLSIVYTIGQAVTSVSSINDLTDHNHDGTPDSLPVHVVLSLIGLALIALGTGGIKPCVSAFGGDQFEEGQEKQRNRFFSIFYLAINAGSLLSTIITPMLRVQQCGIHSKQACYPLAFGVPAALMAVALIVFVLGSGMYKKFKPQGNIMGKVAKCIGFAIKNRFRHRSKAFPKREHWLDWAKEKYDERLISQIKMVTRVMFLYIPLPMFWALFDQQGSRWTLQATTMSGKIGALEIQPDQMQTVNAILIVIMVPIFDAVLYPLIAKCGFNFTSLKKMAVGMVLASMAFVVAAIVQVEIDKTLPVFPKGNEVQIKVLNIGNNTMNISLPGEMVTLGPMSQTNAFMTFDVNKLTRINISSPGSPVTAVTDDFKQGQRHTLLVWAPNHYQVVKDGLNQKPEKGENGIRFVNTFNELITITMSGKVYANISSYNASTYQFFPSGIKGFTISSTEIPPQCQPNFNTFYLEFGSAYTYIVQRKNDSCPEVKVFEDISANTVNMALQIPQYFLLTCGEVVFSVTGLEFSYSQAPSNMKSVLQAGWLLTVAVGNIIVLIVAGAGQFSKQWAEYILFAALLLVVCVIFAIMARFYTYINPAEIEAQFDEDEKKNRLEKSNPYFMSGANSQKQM
Put plainly: Inhibition of human recombinant PEPT1 expressed in Pichia pastoris GS115 assessed as [3H]GlySar uptake after 30s by dual-channel liquid scintillation counting analysis.

The target in series [2] is T1, Solute carrier family 15 member 1. Put plainly: Drug uptake in Pichia pastoris GS115 expressing human recombinant PEPT1 at 0 degC measured immediately after drug addition by dual-channel liquid scintillation counting analysis. The series is classed as ADME. In short, it runs like this:
(§1)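 Nonspecific binding of 5.0 µM [14C]oseltamivir is measured at 0°C in pH 6.5 phosphate buffer. The incubation is quenched immediately after adding the drug to the methanol-induced yeast suspension. Bound radioactivity is counted by liquid scintillation and expressed as pmol/OD600. Mean ± SE (n=6).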

Series [3] concerns Komagataella pastoris. Put plainly: Stability in Pichia pastoris GS115 expressing human recombinant PEPT1 at 5 uM measured for up to 30 mins by HPLC analysis. The series is classed as ADME, organism-based. To be noted: 0.5 h. In short, it runs like this:
(§2)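 [14C]oseltamivir 5.0 µM with [14C]PEG200 5.0 µM internal standard was incubated with induced GS115 cells (vector, human, mouse or rat PEPT1) at 24°C, pH 6.5, for up to 30 min. Reactions were quenched with 20% trichloroacetic acid and centrifuged at 4°C. Supernate was analysed by HPLC with radiochemical detection; retention 14.9 min for oseltamivir, 3.6 min for PEG200. n=6.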

The nature of series [4]: Protein binding in human at 50 to 500 mg, po bid. The conditions noted are these: plasma.
In series [5] the test system is Komagataella pastoris. Briefly: Stability in Pichia pastoris GS115 expressing mouse recombinant PEPT1 at 5 uM measured for up to 30 mins by HPLC analysis. To be noted: 0.5 h. In kind it is ADME, organism-based. In short, it runs like this:
as §2

The target in series [6] is T2, Solute carrier family 15 member 1 (Rattus norvegicus, UniProt P51574).
T2 sequence (P51574 whole entry): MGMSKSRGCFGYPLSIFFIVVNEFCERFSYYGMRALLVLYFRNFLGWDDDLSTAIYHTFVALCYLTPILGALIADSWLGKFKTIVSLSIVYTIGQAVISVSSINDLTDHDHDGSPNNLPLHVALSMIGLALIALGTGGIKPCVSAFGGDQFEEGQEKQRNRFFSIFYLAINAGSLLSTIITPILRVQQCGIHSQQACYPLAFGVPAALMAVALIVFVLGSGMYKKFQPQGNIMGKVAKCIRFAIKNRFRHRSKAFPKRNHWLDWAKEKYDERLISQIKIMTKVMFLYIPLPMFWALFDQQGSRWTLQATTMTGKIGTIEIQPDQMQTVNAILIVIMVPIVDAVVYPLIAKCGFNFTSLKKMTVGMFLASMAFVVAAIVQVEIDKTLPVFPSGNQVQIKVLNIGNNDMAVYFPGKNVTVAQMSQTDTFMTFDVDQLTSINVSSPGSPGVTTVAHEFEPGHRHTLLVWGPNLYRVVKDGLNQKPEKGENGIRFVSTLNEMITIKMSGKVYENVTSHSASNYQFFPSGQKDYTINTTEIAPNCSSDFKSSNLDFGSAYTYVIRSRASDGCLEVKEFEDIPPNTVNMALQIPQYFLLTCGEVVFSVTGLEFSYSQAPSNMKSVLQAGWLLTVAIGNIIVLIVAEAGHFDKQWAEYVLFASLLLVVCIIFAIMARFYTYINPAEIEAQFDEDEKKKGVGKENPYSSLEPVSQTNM
Put plainly: Drug uptake in Pichia pastoris GS115 expressing rat recombinant PEPT1 at 0 degC measured immediately after drug addition by dual-channel liquid scintillation counting analysis. The series is classed as ADME. In short, it runs like this: as §1

Series [7] has as its system Komagataella pastoris. Briefly: Stability in Pichia pastoris GS115 at 5 uM measured for up to 30 mins by HPLC analysis. The conditions noted are these: 0.5 h. The series is classed as ADME, organism-based. In short, it runs like this:
as §2

Series [8] concerns the target T3, Solute carrier family 15 member 1 (Mus musculus, UniProt Q9JIP7).
T3 sequence (Q9JIP7 whole entry): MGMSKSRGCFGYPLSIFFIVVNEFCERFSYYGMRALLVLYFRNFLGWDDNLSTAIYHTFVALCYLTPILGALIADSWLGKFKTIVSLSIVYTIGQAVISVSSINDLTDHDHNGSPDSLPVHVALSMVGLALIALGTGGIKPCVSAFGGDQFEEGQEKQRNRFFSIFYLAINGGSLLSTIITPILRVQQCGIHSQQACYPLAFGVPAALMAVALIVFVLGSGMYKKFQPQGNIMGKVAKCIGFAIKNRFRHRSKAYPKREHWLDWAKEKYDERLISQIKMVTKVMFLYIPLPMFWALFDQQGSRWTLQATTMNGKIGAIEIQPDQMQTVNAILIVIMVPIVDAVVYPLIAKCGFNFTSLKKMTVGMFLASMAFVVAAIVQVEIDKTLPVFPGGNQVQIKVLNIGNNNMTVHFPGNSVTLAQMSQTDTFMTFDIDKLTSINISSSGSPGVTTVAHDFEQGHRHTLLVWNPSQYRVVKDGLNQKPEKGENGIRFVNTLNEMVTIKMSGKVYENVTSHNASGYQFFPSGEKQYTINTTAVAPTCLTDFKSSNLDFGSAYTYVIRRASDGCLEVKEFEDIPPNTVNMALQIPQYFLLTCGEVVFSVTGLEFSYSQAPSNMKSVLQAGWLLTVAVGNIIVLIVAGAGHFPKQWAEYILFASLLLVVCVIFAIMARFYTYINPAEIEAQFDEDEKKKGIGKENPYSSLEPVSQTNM
Briefly: Drug uptake in Pichia pastoris GS115 expressing mouse recombinant PEPT1 at 0 degC measured immediately after drug addition by dual-channel liquid scintillation counting analysis. The series is classed as ADME. In short, it runs like this:
as §1

Series [9] addresses T3, Solute carrier family 15 member 1. Briefly: Inhibition of mouse recombinant PEPT1 expressed in Pichia pastoris GS115 assessed as [3H]GlySar uptake after 30s by dual-channel liquid scintillation counting analysis.
Series [10] concerns the target T2, Solute carrier family 15 member 1. Briefly: Inhibition of rat recombinant PEPT1 expressed in Pichia pastoris GS115 assessed as [3H]GlySar uptake after 30s by dual-channel liquid scintillation counting analysis.
Series [11] deals with Komagataella pastoris. Briefly: Stability in Pichia pastoris GS115 expressing rat recombinant PEPT1 at 5 uM measured for up to 30 mins by HPLC analysis. The series is classed as ADME, organism-based. To be noted: 0.5 h. In short, it runs like this:
as §2

Turning to `CCOC(=O)C1=C[C@@H](OC(CC)CC)[C@H](NC(C)=O)[C@@H](N)C1.O=P(O)(O)O` [OSELTAMIVIR PHOSPHATE], the IC50 in series [1] came out at 27.4 mM; in [9], 10.7 mM; in series [10] it was 18.3 mM. Further, the Drug uptake in series [2], in series [6] and in series [8] was 0.2 pmol/OD each time. Further, the Stability entry in [3], in [5], in series [7] and in series [11] was “Stable” throughout. The compound further had a free fraction (fraction unbound) in series [4] of 0.58.
